Screening results: PubChem, The Scripps Research Institute Molecular Screening Center
S1P1 ag pot: S1P1 agonists and agonism potentiators, primary screen, cell-based, primary and confirmation screens, CRE-bla reporter; Sphingosine 1-phosphate receptor 1 (Homo sapiens), P21453; S1P1 CRE-bla cells, forskolin, beta-lactamase FRET, potentiator mode; S1P1 agonist co-added at EC20, 2 nM; 100% = saturating reference agonist, 0% = basal; activation, % at 9.5 µM; hit rate 0.57% among 56,000;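 active means activation above a cutoff set at the mean activation of all tested compounds plus 3 SD, cut at about 54% in these data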;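 further: forskolin at 4 µM as EC80 and the EC20 agonist is SEW2871; 100% = SEW2871 at its EC100 plus forskolin at EC80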
5HT1E antag: 5-HT1E receptor antagonists, primary screen, cell-based, HTS | hit rate 0.99% among 65,000 | CHO 5-HT1E Ga15 NFAT-bla reporter, FRET, antagonist | 5-hydroxytryptamine receptor 1E (Homo sapiens), P28566 | inhibition, % at 6 µM;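 active means inhibition above a set limit, the mean inhibition across every tested compound plus 3 SD, cut at about 29% in these data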;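 further: signal is the 460 over 535 nm emission ratio of beta-lactamase substrate; 0% = agonist plus DMSO wells and 100% = wells without agonist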
5-HT1A blocker: human 5-HT1a receptor antagonists, primary screen, cell-based, CHO, Ga15 NFAT-bla reporter; hit rate 0.68% among 62,000; CHO 5-HT1a Ga15 NFAT-bla reporter, antagonist mode; inhibition, % at 10 µM; AID 612, 2007;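 active means inhibition above the mean of all tested compounds plus 3 SD, cut at about 43% in these data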;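 further: receptor stimulated by 5-CT agonist at 100 nM near EC80; beta-lactamase reporter measured by ratiometric fluorescence of a cleavable substrate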
S1P3 agonist: human S1P3 receptor agonists, primary screen, cell-based, primary and confirmation, NFAT-BLA reporter. S1P3 NFAT-BLA reporter cells, agonism, FRET ratio; relative to 1 µM S1P, basal subtracted. activation, % at 4.5 µM. hit rate 0.1% among 60,000;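 active means activation above the screen-wide mean plus 3 SD, cut at about 4.5% in these data, passing the limit was not always enough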
Target sequence (Q99500 whole entry, looked up): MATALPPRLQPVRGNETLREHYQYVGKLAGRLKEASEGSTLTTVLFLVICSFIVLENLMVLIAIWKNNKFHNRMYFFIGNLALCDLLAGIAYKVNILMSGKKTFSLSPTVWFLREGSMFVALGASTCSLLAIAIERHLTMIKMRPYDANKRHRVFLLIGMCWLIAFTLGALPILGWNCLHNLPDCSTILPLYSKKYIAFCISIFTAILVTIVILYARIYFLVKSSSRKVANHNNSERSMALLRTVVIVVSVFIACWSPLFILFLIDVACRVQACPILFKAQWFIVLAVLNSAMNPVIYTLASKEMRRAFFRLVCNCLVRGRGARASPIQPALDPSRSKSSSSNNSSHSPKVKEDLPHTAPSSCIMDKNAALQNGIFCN
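Material: Human S1P3 NFAT-BLA reporter CHO cells | Incubation: Overnight plating, 4 h compound 37 °C, 2 h substrate RT | Signal: FRET β-lactamase substrate fluorescence, excitation 405 nm, 460/535 nm emission ratio, background-subtracted | Compound: 4.5 µM final, single dose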
5HT1E ag: 5-HT1E receptor agonists, primary screen, cell-based, HTS; 5-hydroxytryptamine receptor 1E (Homo sapiens), P28566; CHO 5-HT1E Ga15 NFAT-bla reporter, FRET; 0% DMSO wells, 100% control agonist wells; activation, % at 6 µM; hit rate 0.69% among 65,000; AID 574, 2007;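 active means activation above a set limit, the screen-wide mean activation plus 3 SD, cut at about 8.5% in these data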;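 further: 100% = positive control agonist at 1 µM giving full maximal response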
HTR1A agonist: human 5-HT1a receptor agonists, primary screen, cell-based, CHO, Ga15 NFAT-bla reporter; 5-hydroxytryptamine receptor 1A (Homo sapiens), P08908; CHO 5-HT1a Ga15 NFAT-bla reporter, FRET ratio; 0% basal, 100% maximal reference agonist; AID 567, 2006; hit rate 0.56% among 65,000; activation, % at 10 µM;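 active means activation above the screen-wide mean activation plus 3 SD, cut at about 19% in these data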;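 further: 0% = DMSO wells and 100% = 5-CT at EC100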
Numbers without * were called inactive; . = no result shown. Most compounds without a hit are left out; they make up all but 3% or so of the library.

SMILES | S1P1 ag pot | 5HT1E antag | 5-HT1A blocker | S1P3 agonist | 5HT1E ag | HTR1A agonist
CCOC(=O)Cn1c(=O)c2c(nc3n2CCS3)n(C)c1=O | -10 | 6 | -8 | 1 | 0 | -5
NC(=O)CSc1nnnn1-c1ccc(OC(F)(F)F)cc1 | -32 | -9 | -9 | 2 | -1 | -4
COc1ccc(-c2nc(N)ncc2Oc2ccccc2Br)c(O)c1 | 1 | 28 | 44* | -1 | -1 | 0
COc1ccc(C(c2nnnn2CC2CCCO2)N2CCN(c3cccc(C)c3C)CC2)cc1 (centres undefined) | 11 | 6 | 24 | -1 | 3 | -2
CCSc1nc(N2CCOCC2)c2c(c1C#N)CCCC2 | 54 | 4 | -15 | 4.7* | 1 | 8
CCOc1ccc(C2=Nn3c(nnc3-c3cccnc3)SC2)cc1 | -14 | -21 | . | 0 | 0 | -1
COc1ccc(-n2ncc3c(N(C)C4CCCCC4)ncnc32)cc1 | 34 | -11 | -4 | 0 | 2 | 31*
O=C(COC(=O)c1ccc(S(=O)(=O)N2CCOCC2)cc1)NC1CCCCCC1 | . | 7 | -8 | . | -1 | -4
COc1ccc(C2C(C(=O)Nc3ccccc3)=C(C)Nc3nc(CCCO)nn32)cc1 (centres undefined) | 2 | 6 | -6 | -1 | -2 | -2
COCCCNC(=O)c1c(N)n(-c2cccc(S(N)(=O)=O)c2)c2nc3ccccc3nc12 | -14 | -2 | -25 | 1 | 3 | 6
CCCCCCC(=O)c1c(C)[nH]c(C(=O)OCC)c1C | -31 | 36* | 4 | -2 | 0 | 2
Clc1ccccc1-c1nnc2sc(-c3ccncc3)nn12 | -4 | 12 | 11 | -1 | 0 | -1
COc1cccc(Oc2cnc(N)nc2-c2ccc(OC)cc2O)c1 | 13 | 26 | 22 | -2 | 0 | -1
CCOC(=O)c1c(C)oc2c1c(C=NCC1CCCO1)c(O)c1ccccc12 (centres undefined) | 1 | 31* | 64* | -1 | 0 | -3
Cn1cc(C(=O)NCCc2ccccc2)c(=O)c2cc(S(=O)(=O)N3CCOCC3)ccc21 | 0 | 5 | -3 | 0 | 77* | -2
Cc1nc(NCCNC(=O)c2ccco2)c2c(C)c(C)sc2n1 | 5 | 32* | -4 | -1 | 0 | -1
CN1C(=O)NC2C1N(S(C)(=O)=O)CCN2S(C)(=O)=O (centres undefined) | -28 | 3 | -6 | -2 | 0 | -3
COCCn1c(C)cc(C(=O)CSc2nnc(-c3cccnc3)n2-c2ccccc2F)c1C | 98* | -5 | -4 | 0 | 1 | 0
CS(=O)(=O)N1CCC(C(=O)Nc2ccccc2Sc2ccccc2)CC1 | 9 | 2 | 12 | 0 | 0 | 0
Cc1nc(NCCCn2ccnc2)c2oc3ccccc3c2n1 | 15 | 32* | 22 | -2 | -1 | 0
CCN(CC)S(=O)(=O)c1ccc(Nc2cc(C)nc3ncnn23)cc1 | -24 | 0 | -1 | -1 | 1 | 1
Cc1cccc2[nH]c(-c3ccc(NC(=O)c4ccco4)cc3)nc12 | -5 | 15 | 18 | 0 | 0 | -2
O=C(NCc1ccco1)Nc1ccc(Br)cc1 | 32 | 13 | 32 | -1 | -1 | 0
CC1(C)CC(=O)C2=C(C1)NC(SCC(=O)Nc1ccccc1)=C(C#N)C21CCCCC1 | 20 | 3 | 10 | -1 | -1 | 2
[O-][N+]1=C2CCC/C(=N\O)C2=NC12CCCCC2 | -9 | -3 | -9 | -1 | 0 | -4
SMILES | S1P1 ag pot | 5HT1E antag | 5-HT1A blocker | S1P3 agonist | 5HT1E ag | HTR1A agonist
O=C(NC(=O)N1CCN(c2cccc(Cl)c2)CC1)c1ccccc1 | 21 | 8 | 12 | -1 | 14* | 3
O=S(=O)(NCc1cn2ccsc2n1)c1ccc(Oc2ccccc2)cc1 | 84* | 5 | 12 | 0 | 1 | -3
CS(=O)(=O)n1nc(OC(=O)c2cccc3ccccc23)cc1N | 65* | -2 | 43* | -2 | -1 | -2
O=C(c1ccco1)N1CCN(C(=O)N2c3ccccc3Sc3ccccc32)CC1 | 15 | 74* | 58* | -2 | -1 | -2
COc1cc2cc(CN(Cc3cccnc3)C(=O)NCc3ccccc3)c(=O)[nH]c2cc1OC | 10 | -1 | -8 | -1 | -2 | -3
Cc1c(C)n(C)c2ccc(C(=O)NCc3cccs3)cc12 | 11 | 7 | 9 | -1 | 0 | -3
CN(C)c1ccc(/C=N/n2ncc3ccccc32)cc1 | . | 6 | -18 | . | 3 | 24*
Clc1cccc(N2CCN(CCNc3nc4ccccc4n4cnnc34)CC2)c1 | -13 | 6 | 17 | -1 | 8.9* | 6
Cc1ccc2oc(=O)n(CCOc3ccccc3Cl)c2c1 | 5 | 32* | 24 | -1 | -2 | 0
O=C(NCc1ccco1)c1ccc(S(=O)(=O)N2CCCc3ccccc32)cc1 | 31 | 3 | 10 | -1 | 0 | -2
Oc1ccc(CNc2ccccc2)c2cccnc12 | -17 | -11 | 10 | 0 | 0 | -1
CCNc1c2c3c(cccc3n(C)c1=O)C(=O)c1ccccc1-2 | 35 | 21 | 11 | -1 | 32* | 3
Fc1ccccc1/C=N/n1cnnc1 | 2 | -8 | . | -2 | 0 | 2
O=C(CSc1nc(-c2ccc(F)cc2)cs1)NC(=O)NCc1ccco1 | 19 | 4 | 6 | 0 | 0 | -2
Cc1ccc2[nH]c(=O)c(CN(Cc3ccco3)C(=O)c3ccncc3)cc2c1 | 17 | 13 | 5 | -1 | 0 | -6
CN(C)S(=O)(=O)N1CCC(c2ccc(F)cc2)C(COc2ccc3c(c2)OCO3)C1 (centres undefined) | -12 | 9 | 47* | -2 | -1 | -1
COc1ccccc1NC(=O)NCc1ccc2c(c1)OCO2 | -15 | -4 | 6 | 0 | 2 | -1
Cc1cccc(OCCCCc2c(C)n[nH]c2C)c1C | 112* | 8 | 12 | -2 | -1 | -3
O=C(Nc1ccc2c(c1)OCO2)c1ccc(S(=O)(=O)NCC2CCCO2)cc1 (centres undefined) | 20 | 5 | 6 | -1 | 0 | -2
